Measurements from ChEMBL document CHEMBL1145774, “Synthesis and biological effects of novel 2-amino-3-naphthoylthiophenes as allosteric enhancers of the A1 adenosine receptor” (J Med Chem, 2003).

How the values were obtained:
[1] = molecular target: T1, Adenosine receptor A3 (Homo sapiens) (UniProt P0DMS8); assay: Ability to displace the binding of [3H]-MRE 3008-F20 to the ligand binding site of CHO:hA3 (human Adenosine receptor) at concentration of 10 uM
T1 sequence (whole entry): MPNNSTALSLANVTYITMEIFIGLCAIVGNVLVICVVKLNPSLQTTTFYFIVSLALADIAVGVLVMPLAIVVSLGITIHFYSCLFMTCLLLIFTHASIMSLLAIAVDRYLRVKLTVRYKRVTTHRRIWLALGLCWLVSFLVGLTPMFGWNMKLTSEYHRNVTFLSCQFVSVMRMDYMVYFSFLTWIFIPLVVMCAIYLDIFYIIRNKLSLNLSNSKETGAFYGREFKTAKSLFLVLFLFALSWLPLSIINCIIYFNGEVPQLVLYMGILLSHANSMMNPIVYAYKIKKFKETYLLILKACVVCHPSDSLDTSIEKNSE
Outline: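 Assays used 2 nM [3H]MRE 3008F20 on CHO:hA3 membranes (100 µg protein, ADA-treated) for 150 min at 4 °C, in Tris-HCl with MgCl2 and 1 mM EDTA, pH 7.4, with compound from DMSO (1% final). Bound ligand was separated by filtration. Results are % displacement by 10 µM compound, ±STD, n = 3.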

[2] = molecular target: T2, Adenosine receptor A1 (Homo sapiens) (UniProt P30542); assay: Percent change in cAMP content of CHO (Chinese hamster ovary) cells expressing human Adenosine A1 receptor at 0.01 uM; assay type: functional, cell-based
T2 sequence (whole entry): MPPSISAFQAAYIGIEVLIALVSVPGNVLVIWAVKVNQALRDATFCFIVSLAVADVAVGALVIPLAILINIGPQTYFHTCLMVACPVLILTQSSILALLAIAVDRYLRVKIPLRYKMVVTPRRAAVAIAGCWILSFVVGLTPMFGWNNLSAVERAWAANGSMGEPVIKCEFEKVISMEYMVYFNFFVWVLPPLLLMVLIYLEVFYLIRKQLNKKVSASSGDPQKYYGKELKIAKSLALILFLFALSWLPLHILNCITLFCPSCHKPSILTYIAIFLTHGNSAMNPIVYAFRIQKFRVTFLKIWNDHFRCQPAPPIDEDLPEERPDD
Outline: (§1)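 CHO cells stably expressing human A1 receptor (~8000 fmol/mg protein) were grown in Ham's F-12 with 10% FBS and G-418 for 48 h to confluence. HCl (50 mM final) stopped the reaction, and cAMP was measured by radioimmunoassay. Values are % change versus no-compound control, mean ± SEM of six experiments.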

[3] = molecular target: T2, Adenosine receptor A1 (Homo sapiens); assay: Percent change in cAMP content of CHO (Chinese hamster ovary) cells expressing human Adenosine A1 receptor at 0.1 uM; assay type: functional, cell-based; outline: as §1
[4] = molecular target: T2, Adenosine receptor A1 (Homo sapiens); assay: Percent change in cAMP content of CHO (Chinese hamster ovary) cells expressing human Adenosine A1 receptor at 1 uM; assay type: functional, cell-based; outline: as §1
[5] = molecular target: T2, Adenosine receptor A1 (Homo sapiens); assay: Percent change in cAMP content of CHO (Chinese hamster ovary) cells expressing human Adenosine A1 receptor at 10 uM; assay type: functional, cell-based; outline: as §1
[6] = molecular target: T2, Adenosine receptor A1 (Homo sapiens); assay: Dissociation rate of [3H]CCPA from Adenosine A1 receptor expressing CHO cells at 10 uM as percent t1/2; assay type: cell-based
Outline: (§2)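 [3H]CCPA was bound to ADA-treated CHO:hA1 membranes in 50 mM Tris-HCl pH 7.4 at 25 °C. Dissociation was started by adding R-PIA (1 µM) with test agent (10 µM), and specific binding was measured 2–180 min afterwards. Kinetic fits gave t1/2 and K-1, expressed as % change from control. Values are the mean of three experiments.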

[7] = molecular target: Adenosine receptor A2a (Homo sapiens) (UniProt P29274); assay: Ability to displace the binding of [3H]-ZM 241385, to the ligand binding site of CHO:hA2A (human Adenosine A2A receptor) at concentration of 10 uM
Outline: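 CHO:hA2A membranes (100 µg protein, ADA-treated) were incubated with 2 nM [3H]ZM 241385 in Tris-HCl with MgCl2, pH 7.4, for 60 min at 4 °C, with compound from DMSO (1% final). Nonspecific binding was taken with 1 µM ZM241385. After filtration, results are % displacement by 10 µM compound, ±STD, n = 3.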

[8] = molecular target: T2, Adenosine receptor A1 (Homo sapiens); assay: Dissociation of [3H]CCPA from Adenosine A1 receptor in CHO cells at 10 uM as percent K-1; assay type: cell-based; outline: as §2
[9] = molecular target: T2, Adenosine receptor A1 (Homo sapiens); assay: Ability to displace the binding of [3H]DPCPX to the ligand binding site of CHO:hA1 (human Adenosine A1 receptor) at concentration of 10 uM
Outline: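 Membranes came from hypotonic lysis of CHO:hA1 cells, a 100 000g pellet and ADA 2 U/mL treatment for 30 min at 37 °C. Membranes (100 µg protein) were incubated with 1 nM [3H]DPCPX in Tris-HCl pH 7.4 for 150 min at 25 °C, with compound added from DMSO (1% final). Nonspecific binding was taken with 1 µM DPCPX, and bound ligand was separated on GF/B filters.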

[10] = molecular target: T2, Adenosine receptor A1 (Homo sapiens); assay: Percent change in cAMP in CHO cells expressing human Adenosine A1 receptor at 1 uM; assay type: functional, cell-based; outline: as §1

Sequence of Adenosine receptor A2a (Homo sapiens) (P29274 whole entry): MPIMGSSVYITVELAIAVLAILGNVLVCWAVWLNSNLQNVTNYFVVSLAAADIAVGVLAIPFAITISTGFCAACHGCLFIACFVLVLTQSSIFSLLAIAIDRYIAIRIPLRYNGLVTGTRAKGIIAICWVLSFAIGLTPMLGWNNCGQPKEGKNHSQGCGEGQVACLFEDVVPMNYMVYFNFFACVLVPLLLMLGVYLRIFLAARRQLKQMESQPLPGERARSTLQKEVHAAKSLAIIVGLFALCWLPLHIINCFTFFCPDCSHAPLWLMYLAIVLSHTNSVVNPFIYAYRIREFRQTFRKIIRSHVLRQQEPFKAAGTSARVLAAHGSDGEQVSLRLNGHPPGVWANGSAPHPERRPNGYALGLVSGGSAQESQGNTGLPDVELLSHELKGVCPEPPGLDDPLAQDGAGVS

SMILES | inhibition [1] | Change [2] | Change [3] | Change [4] | Change [5] | T1/2 increase [6] | inhibition [7] | K-1 decrease [8] | inhibition [9] | Change [10]
Nc1sc2c(c1C(=O)c1cccc3ccccc13)CCC2 | -0% | -0.6% | -6% | -29% | -60% | -0% | -0% | -0% | 8% | –
Nc1sc2c(c1C(=O)c1ccc(Br)c3ccccc13)CCC2 | 22% | 3% | 19% | -14% | -67% | 4% | -0% | 4% | -0% | –
Cc1sc(N)c(C(=O)c2cccc3ccccc23)c1C | 18% | -0.6% | -3% | – | -45% | 85% | -0% | 46% | -0% | 6%
Nc1sc2c(c1C(=O)c1ccc3ccccc3c1)CCCC2 | -0% | -13% | -24% | -28% | -42% | 10% | -0% | 9% | 3.3% | –
Nc1sc2c(c1C(=O)c1ccc(Cl)c3ccccc13)CCCC2 | 30.5% | -11% | 3% | -25% | -44% | 36% | -0% | 27% | 4.8% | –
COc1ccc(C(=O)c2c(N)sc3c2CCC3)c2ccccc12 | 57% | -6% | -3% | -8% | -35% | – | -0% | – | 19% | –
Nc1sc2c(c1C(=O)c1ccc(I)c3ccccc13)CCCC2 | 48% | -3% | -4% | -24% | -67% | 60% | 3% | 38% | 15.3% | –

Further lines, results first:

inhibition [1] | Change [2] | Change [3] | Change [4] | Change [5] | T1/2 increase [6] | inhibition [7] | K-1 decrease [8] | inhibition [9] | Change [10] | SMILES
-0% | -10% | 15% | -27% | -55% | 43% | -0% | 30% | -0% | – | Nc1sc2c(c1C(=O)c1ccc(Cl)c3ccccc13)CCC2
48.5% | -6% | -10% | -29% | -72% | 43% | 3% | 30% | 12% | – | Nc1sc2c(c1C(=O)c1ccc(Br)c3ccccc13)CCCC2
54% | -19% | -14% | -15% | -51% | 42% | -0% | 29% | 14.5% | – | Nc1sc2c(c1C(=O)c1ccc3ccccc3c1)CCC2
-0% | -6% | -8% | -22% | -75% | 41% | -0% | 29% | 3.3% | – | Nc1sc2c(c1C(=O)c1ccc(I)c3ccccc13)CCC2
34.5% | -11% | -15% | -22% | -52% | 29% | -0% | 23% | 2% | – | Nc1sc2c(c1C(=O)c1cccc3ccccc13)CCCC2
21% | -1% | -7% | -13% | -50% | 43% | -0% | 30% | -0% | – | Cc1sc(N)c(C(=O)c2cccc(C(F)(F)F)c2)c1C
